In ChEMBL document CHEMBL3421571, “N-Oxide derivatives of 3-(3-pyridyl)-2-phosphonopropanoic acids as potential inhibitors of Rab geranylgeranylation” (Bioorg Med Chem Lett, 2015):
pIC50: −log10 of the molar value. Active and inactive are the calls of the source. No cut-off for these calls is given here.

Key:
[1] = Inhibition of recombinant GGTase 2 (unknown origin) using recombinant Rab1A and [3H]GGPP as substrate after 20 mins in presence of recombinant REP-2 by liquid scintillation counting analysis; parameters: species or system Homo sapiens
[2] = biological target: Geranylgeranyl transferase type I (Homo sapiens) (UniProt P49354+P53609); assay: Inhibition of GGTase 1 in human RPMI8226 cells assessed as unmodified Rap1a accumulation at 5 mM incubated for 48 hrs by immunoblot method; type: cell-based; details: RPMI-8226
Procedure, shortened: (§1)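 RPMI-8226 myeloma cells exposed 48 h to lovastatin (20 μM) or bisphosphonates (5 mM), untreated cells as reference. Whole-cell lysates made in RIPA buffer, membrane (detergent) fraction by Triton X-114 partitioning; immunoblotting with β-tubulin (lysate) or calnexin (detergent fraction) as loading controls. Rap1a antibody recognizes only unprenylated protein. Blots representative of two independent experiments.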

RPMI-8226 [3] = assay: Inhibition of GGTase 2 in human RPMI8226 cells assessed as reduction in membrane bound Rab6 protein at 5 mM incubated for 48 hrs by immunoblot method; type: cell-based; procedure, shortened: as §1
RPMI-8226 [4] = assay: Induction of apoptosis in human RPMI8226 cells assessed as increase in PARP cleavage at 5 mM incubated for 48 hrs by immunoblot method; type: functional, cell-based; procedure, shortened: as §1
[5] = biological target: T1, Farnesyl pyrophosphate synthase (Homo sapiens, UniProt P14324); assay: Inhibition of recombinant FDPS (unknown origin) assessed as decrease in […] level using GPP and [14C]IPP as substrate treated with enzyme for 10 mins prior to substrate challenge for 30 mins by liquid scintillation counting analysis
T1 sequence (P14324 whole entry): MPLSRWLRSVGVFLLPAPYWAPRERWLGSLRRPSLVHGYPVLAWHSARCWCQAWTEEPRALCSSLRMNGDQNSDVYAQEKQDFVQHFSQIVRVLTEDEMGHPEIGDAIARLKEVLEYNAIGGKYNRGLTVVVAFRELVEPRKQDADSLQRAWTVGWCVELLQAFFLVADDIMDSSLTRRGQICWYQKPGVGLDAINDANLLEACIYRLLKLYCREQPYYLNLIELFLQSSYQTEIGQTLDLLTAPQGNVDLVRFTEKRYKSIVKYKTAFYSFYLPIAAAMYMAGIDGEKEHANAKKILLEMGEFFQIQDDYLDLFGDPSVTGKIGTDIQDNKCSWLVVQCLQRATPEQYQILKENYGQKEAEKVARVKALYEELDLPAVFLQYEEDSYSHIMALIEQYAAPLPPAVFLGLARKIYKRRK

RPMI-8226 [6] = assay: Induction of endoplasmic reticulum stress in human RPMI8226 cells assessed as increase in calnexin cleavage at 5 mM incubated for 48 hrs by immunoblot method; type: functional, cell-based
RPMI-8226 [7] = assay: Induction of apoptosis in human RPMI8226 cells assessed as increase in caspase-3 cleavage at 5 mM incubated for 48 hrs by immunoblot method; type: functional, cell-based; procedure, shortened: as §1
RPMI-8226 [8] = assay: Inhibition of GGTase 2 in human RPMI8226 cells assessed as disruption of monoclonal protein trafficking by measuring accumulation of intracellular lambda light chain at 5 mM incubated for 48 hrs by ELISA; type: cell-based
Procedure, shortened: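 RPMI-8226 cells treated 48 h with lovastatin (20 μM) or bisphosphonates (5 mM); intracellular lambda light chain quantified by ELISA, expressed as percentage of untreated control (mean + SD, n=3); unpaired two-tailed t-test against untreated cells.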

RPMI-8226 [9] = assay: Induction of apoptosis in human RPMI8226 cells assessed as increase in PARP cleavage at 20 uM incubated for 48 hrs by immunoblot method; type: functional, cell-based; procedure, shortened: as §1
RPMI-8226 [10] = assay: Induction of apoptosis in human RPMI8226 cells assessed as increase in caspase-3 cleavage at 20 uM incubated for 48 hrs by immunoblot method; type: functional, cell-based; procedure, shortened: as §1

Row | pIC50 [1] | inhibition [2] | pIC50 [5] | Compound | inhibition (RPMI-8226 [3]) | Activity (RPMI-8226 [4]) | Activity (RPMI-8226 [6]) | Activity (RPMI-8226 [7]) | inhibition (RPMI-8226 [8]) | Activity (RPMI-8226 [9]) | Activity (RPMI-8226 [10])
1 | 2.96 | inactive | 3.00 | O=C(O)C(Cc1cccnc1)P(=O)(O)O (stereo unspecified) | Active | Active | Active | Active | inactive | – | –
2 | 3.15 | inactive | 3.70 | O=C(O)C(O)(Cc1cccnc1)P(=O)(O)O (stereo unspecified) | Active | Active | Active | Active | Active | – | –
3 | 3.10 | inactive | < 2.70 | O=C(O)C(Cc1ccc[n+]([O-])c1)P(=O)(O)O (stereo unspecified) | inactive | Active | Active | Active | inactive | – | –
4 | – | – | – | CC[C@H](C)C(=O)O[C@H]1C[C@@H](C)C=C2C=C[C@H](C)[C@H](CC[C@@H]3C[C@@H](O)CC(=O)O3)[C@H]21 | – | – | – | – | – | Active | Active
5 | 2.74 | inactive | 2.70 | O=C(O)C(O)(Cc1ccc[n+]([O-])c1)P(=O)(O)O (stereo unspecified) | Active | – | – | – | Active | – | –
